We go through 167 variants from the RNAGym collection of RNA variant scans (doi:10.1126/science.aae0568).

B1: tRNA (parent)
chain: GUUCCGUUGGCGUAAUGGUAACGCGUCUCCCUCCUAAGGAGAAGACUGCGGGUUCGAGUCCCGUACGGAACG

Variants at the floor of the assay were thinned out.

Variants of B1 are the subject of this data set. Nature of the data set: yeast fitness relative to wild type (ratio to wild type); higher = fitter; tRNA-Arg(CCU), competitive growth, 37 C, YPD. Put shortly:
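The tRNA-Arg(CCU) gene variants were made by chemical synthesis with a 3% per-site mutation rate at 69 sites and inserted at the native genomic locus of Saccharomyces cerevisiae. After pooling, the strains were competed in YPD at 37°C for 24 hours in six parallel replicates. Gene amplicons from the start population and each end population were read by 100-nucleotide paired-end sequencing, and Darwinian fitness relative to wild type was taken from genotype frequency changes. Genotypes needed ≥ 100 starting reads, and estimates < 0.5 were set to 0.5.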
As for G6C G25A A43U G67C, the yeast fitness is ≤ 0.5.
Take G6A U26A C33A G51C C62U: the yeast fitness stood at 0.591.
To G6C A20C U35C A40G A42U G58A G63A G67A belongs ≤ 0.5; to G6C C34A, 0.611; to G6C C34U, 0.648.
Turning to G6C A42U C61A U64A A69U, the yeast fitness is ≤ 0.5.
The result for G6C C22A C31G C49G G68C reads ≤ 0.5.
Regarding G6C A15C C46A, the yeast fitness stood at 0.504.
The result for G6C G10C C22G C30U C34U A36U reads 0.517; that for G6C A42C C49U, ≤ 0.5; that for G6C U16C G41C G51A C55U, ≤ 0.5.
To G6C C31A A36C G44A A57U C66A belongs ≤ 0.5; to G6C C60A, 0.583; to G6C G25C A37U G39C C62G, ≤ 0.5.
The result for G6C C33G G38C reads ≤ 0.5.
As to G6C G38C C46A, the yeast fitness worked out at 0.54.
The result for G6C C27A C30G G41C C61G C62U A69U reads ≤ 0.5.
To G6A G68C A69G belongs 0.568.
The result for G6C C11A A45C C60U reads ≤ 0.5; that for G6A U13A A14G A42U G48C G67C, ≤ 0.5; that for G6A U8C G10A U19C G41A U47C, ≤ 0.5.
G6C C24A U28A C34U: the yeast fitness was ≤ 0.5.
To G6C A15C G52C belongs ≤ 0.5; to G6C U8C G58C A69U, 0.528.
G6C U8C A42G C46U C55G A65U: the yeast fitness was ≤ 0.5.
The result for G6C U7G G17C C60G reads 0.574.
As to G6C C11U C31G A36G, the yeast fitness stood at 0.66.
Consider G6C A14G A20C G68C, for which the yeast fitness was ≤ 0.5.
To G6A U13A A14G G41C belongs ≤ 0.5; to G6C C29G C61U, ≤ 0.5; to G6C A37C G51A U53C C62A A70C, ≤ 0.5.
On to G6C A14G A20C U47C U64A G67A, for which the yeast fitness is ≤ 0.5.
Regarding G6C U8C A21C, the yeast fitness was ≤ 0.5.
As to G6C G12C C29A, the yeast fitness was ≤ 0.5.
To G6C U7C A21U G44A belongs ≤ 0.5.
The result for G6C A45C G56A reads 0.568.
The result for G6C A20G C22U reads ≤ 0.5; that for G6C U7G G17C U53A, ≤ 0.5; that for G6C U7G G17C C49U G58C C61A A65U, ≤ 0.5.
Regarding G6A U19C U28G U32A G38C, the yeast fitness was ≤ 0.5.
To G6C C60U C62A belongs ≤ 0.5.
To G6A G68A belongs 0.896; to G6A G68U, 0.934.
The result for G6C U7C reads 0.757; that for G6C A37G A40U A45C C60G, ≤ 0.5; that for G6C C11G G44C, ≤ 0.5.
Turning to G6A G39C, the yeast fitness turned out to be 0.821.
The result for G6C G44C A65G A70C reads ≤ 0.5; that for G6C U7A G39C C55U A70G, ≤ 0.5; that for G6C C30G, 0.592.
The result for G6C U26C C31A G38C reads ≤ 0.5; that for G6C C31U C34G, ≤ 0.5.
Consider G6C G10A, for which the yeast fitness was determined as 0.666.
The result for G6C G50A A69U reads 0.682.
As for G6C G10C C30U U35A, the yeast fitness was ≤ 0.5.
The result for G6C U19C G38C G44C C46A reads ≤ 0.5.
To G6A U16A A36C belongs ≤ 0.5; to G6C G38C A43C G51C G56C, 0.526; to G6C G17A A36U, ≤ 0.5.
With G6A G41C, the yeast fitness was determined as 0.863.
The result for G6C C24G C27G C29A C34U reads 0.684; that for G6C U8C A42G, 0.575; that for G6A U16C C27G C33A G38C A42G, ≤ 0.5.
The result for G6A U19C reads 0.99.
The result for G6A U19A reads 0.973.
With G6A U13G C27U C61G C66U, the yeast fitness is ≤ 0.5.
G6C C46U: the yeast fitness came out at 0.966.
To G6A U32A A37U A43C G48C belongs ≤ 0.5; to G6C C22A C31G A65C, ≤ 0.5; to G6C, 1.
To G6C A15G G51A C66U A69C belongs ≤ 0.5.
To G6A U26C C62G belongs 0.515; to G6C G68C, 0.874.
For G6A U28C C61U, the yeast fitness stood at 0.628.
To G6A U8G A45U G48C belongs ≤ 0.5.
The result for G6C G25A C27G reads 0.591; that for G6A U26G C30U G52A, ≤ 0.5; that for G6A U54C C60G, ≤ 0.5.
To G6C G39C C55G belongs ≤ 0.5; to G6C G56A, 1.03; to G6C G17A A36U C46A C49U C66A, ≤ 0.5.
For the variant G6A U26C C29A, the yeast fitness was ≤ 0.5.
To G6C G23C C24A C66U belongs ≤ 0.5; to G6A U28A C30A, ≤ 0.5; to G6C C29G C66G, ≤ 0.5.
The result for G6C C46U A57C reads ≤ 0.5.
Consider G6C C33U, for which the yeast fitness was 0.644.
For the variant G6C G12A G58C, the yeast fitness is 0.964.
To G6A U16A C61G G67U belongs ≤ 0.5; to G6C A45C G67C, 0.536.
To G6C C22G C27G A45U A57G A70G belongs ≤ 0.5; to G6C U8C C27U G48A A57G, ≤ 0.5.
The result for G6C G23C C24A C61U reads ≤ 0.5; that for G6A G39C U54C, ≤ 0.5.
Regarding G6C A37C, the yeast fitness was 0.693.
Consider G6C A20C A40G A42U C60G, for which the yeast fitness is ≤ 0.5.
To G6A G51A belongs 0.83; to G6A G51C, 0.595.
The result for G6A U19G C33U C34U reads ≤ 0.5; that for G6C A43C G50A A70U, 0.519; that for G6C G50C A69U, 0.554.
Regarding G6C U7G A43U A65C, the yeast fitness was 0.825.
Consider G6A U47G, for which the yeast fitness was 0.594.
The result for G6A U19C G41C reads 0.67.
In the case of G6A U13A U19C A40U G67A, the yeast fitness is ≤ 0.5.
The result for G6C U8A G58C C61A reads ≤ 0.5; that for G6C C31U G39A C46G, ≤ 0.5.
To G6C A43U belongs 0.831; to G6C A43C, 0.739.
The result for G6A G52A G68C reads 0.609.
With G6A U8C A69C, the yeast fitness is 0.678.
To G6C C55A belongs 0.717.
To G6C C55G belongs 0.695; to G6C U8C C49A, ≤ 0.5.
To G6C A14G U35G belongs 0.605; to G6A G56A, 0.852; to G6A G56C, 0.672.
With G6C C31U A43G A69U, the yeast fitness is ≤ 0.5.
G6A U13A U26C C30G A65C: the yeast fitness was ≤ 0.5.
For the variant G6C G23A C49U, the yeast fitness is ≤ 0.5.
To G6C G39C belongs 0.7.
The result for G6C U19C C29U G38C U47C reads ≤ 0.5.
The result for G6A U19A G44A reads ≤ 0.5.
For G6C G50A A70U, the yeast fitness came to 0.633.
To G6C U7A C46U belongs 0.577; to G6C A36G G51A, ≤ 0.5.
The result for G6C A36C A65C G67A reads ≤ 0.5; that for G6C U8C G25A, 0.581; that for G6C A57C A65U, ≤ 0.5.
To G6A U28C A45G belongs 0.781.
With G6C A14G C49G G50A, the yeast fitness is ≤ 0.5.
As to G6C G12A C49U G58C, the yeast fitness stood at 0.776.
To G6C U8C G23C C30A A42C G48C G52C belongs ≤ 0.5; to G6C C24G C34U U53C C55G C62A, 0.557.
To G6C G9C U32A G38C U47A belongs ≤ 0.5; to G6C U7C C34G C55U, ≤ 0.5.
For G6C A37C G67C, the yeast fitness was ≤ 0.5.
With G6C A14U A70C, the yeast fitness was determined as 0.591.
For the variant G6C C24U G67C, the yeast fitness was determined as 0.537.
Consider G6C C22A C33G G48C, for which the yeast fitness is ≤ 0.5.
To G6A G67C belongs 0.963; to G6A G67U, 0.814.
In the case of G6A U26A C61A, the yeast fitness was ≤ 0.5.
The result for G6C C24U C27G reads ≤ 0.5; that for G6A U35A C62A C66G, 0.694.
The result for G6C U13A C24U C31A U54C reads ≤ 0.5; that for G6C U16A G18C C22G C49U, ≤ 0.5; that for G6C G25A A70C, 0.631.
The result for G6C G10C C11U C55U C61G C62G reads ≤ 0.5; that for G6C U8C G41C G51C, ≤ 0.5; that for G6A G39C U64C, 0.605.
Turning to G6C C30A A45G C55G A57U C62G, the yeast fitness was ≤ 0.5.
For the variant G6C C11A C66G, the yeast fitness amounted to 0.592.
Regarding G6C G41A A43G C60U A70C, the yeast fitness was ≤ 0.5.
To G6C U7A A21C A37C U47C A69C belongs ≤ 0.5; to G6C C11U G56C A69C, ≤ 0.5; to G6C C55U U59G A70U, ≤ 0.5.
The result for G6C U8A A45U U53C G67A A69C reads 0.775; that for G6C C11G C27U A42G C66U, 0.552; that for G6C A21G C30G A37U, 0.566.
The result for G6A U19A G23A reads 0.603; that for G6C C33U C62U, ≤ 0.5; that for G6C U13G G18A C55A, 0.514.
Turning to G6C A21G U32C G48A, the yeast fitness came out at 0.716.
The result for G6C U8C C11U U19C A20U A42C A65C A69U reads ≤ 0.5.
With G6C C11A U32A A42G C55U, the yeast fitness was 0.605.
As for G6C G12A U54C, the yeast fitness came to 0.594.
